From ChEMBL document CHEMBL1821721, “Probing the difference between BH3 groove of Mcl-1 and Bcl-2 protein: Implications for dual inhibitors design” (Eur J Med Chem, 2011)

Experiments:
[1] = target: Induced myeloid leukemia cell differentiation protein Mcl-1 (Homo sapiens, UniProt Q07820); test: Displacement of FAM-Bid peptide from human Mcl-1 after 30 mins by competitive fluorescence polarization assay
Outline: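 Serial compound dilutions added with 0.01% Triton X-100; polarization read after 30 min. Controls were protein plus peptide, and peptide alone. Ki calculated with an FP-specific competitive binding equation.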

[2] = target: Apoptosis regulator Bcl-2 (Homo sapiens, UniProt P10415); test: Displacement of FAM-Bid peptide from human recombinant Bcl2 after 30 mins by competitive fluorescence polarization assay
Outline: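 Bcl-2 (40 nM) preincubated with 10 nM FAM-Bid peptide (Kd 8 nM) in 100 mM potassium phosphate pH 7.5, bovine gamma globulin, 0.02% sodium azide. Serial compound dilutions added in 0.01% Triton X-100; polarization read after 30 min. Controls were protein plus peptide, and peptide alone. Ki derived from an equation developed for FP assays.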

K562 = test: Cytotoxicity in human K562 cells overexpressing Mcl-1 after 48 hrs by MTT assay; type: functional, cell-based; conditions: K562, 48 h
HL-60 = test: Cytotoxicity in human HL60 cells overexpressing Bcl-2 after 48 hrs by MTT assay; type: functional, cell-based; conditions: HL-60, 48 h
MCF7 = test: Cytotoxicity in human MCF7 cells overexpressing Mcl-1after 48 hrs by MTT assay; type: functional, cell-based; conditions: MCF7, 48 h

Chain of Induced myeloid leukemia cell differentiation protein Mcl-1 (Q07820 whole entry): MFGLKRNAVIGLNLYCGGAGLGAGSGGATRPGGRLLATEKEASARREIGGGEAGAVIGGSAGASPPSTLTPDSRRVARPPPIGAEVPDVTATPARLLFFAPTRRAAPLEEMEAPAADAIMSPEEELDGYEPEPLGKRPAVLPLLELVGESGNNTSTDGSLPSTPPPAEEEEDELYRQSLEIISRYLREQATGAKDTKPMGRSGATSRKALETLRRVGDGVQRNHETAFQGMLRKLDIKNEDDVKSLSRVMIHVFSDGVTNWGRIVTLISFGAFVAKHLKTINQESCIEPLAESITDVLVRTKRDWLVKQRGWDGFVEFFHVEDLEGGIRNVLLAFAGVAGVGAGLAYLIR
Chain of Apoptosis regulator Bcl-2 (P10415 whole entry): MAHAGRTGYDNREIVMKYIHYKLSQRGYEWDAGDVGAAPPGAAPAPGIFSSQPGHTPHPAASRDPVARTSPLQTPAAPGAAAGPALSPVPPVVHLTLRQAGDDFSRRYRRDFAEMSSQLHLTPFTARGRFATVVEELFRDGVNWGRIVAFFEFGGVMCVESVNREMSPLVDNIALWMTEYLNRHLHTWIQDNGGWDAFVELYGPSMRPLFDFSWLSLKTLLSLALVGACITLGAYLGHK

Row | Ki [1] | Ki [2] | SMILES | IC50 (K562) | IC50 (HL-60) | IC50 (MCF7)
1 | 0.174 µM | 0.445 µM | Cc1ccc(Oc2ccc3c4c(cccc24)C2=NC(=O)C(C#N)=C23)cc1 | – | – | –
2 | – | 0.308 µM | N#CC1=C2C(=NC1=O)c1cccc3c(Oc4ccc(-c5ccccc5)cc4)ccc2c13 | – | – | –
3 | 0.122 µM | 0.304 µM | COc1ccc(Oc2ccc3c4c(cccc24)C2=NC(=O)C(C#N)=C23)cc1 | 4.7 µM | 1.9 µM | 5.1 µM
4 | – | 0.232 µM | CC(C)c1ccc(Oc2ccc3c4c(cccc24)C2=NC(=O)C(C#N)=C23)cc1 | – | – | –
5 | 0.445 µM | 6.03 µM | Cc1cccc(Oc2ccc3c4c(cccc24)C2=NC(=O)C(C#N)=C23)c1 | – | – | –
6 | 0.213 µM | 1.43 µM | Cc1ccccc1Oc1ccc2c3c(cccc13)C1=NC(=O)C(C#N)=C12 | – | – | –
7 | 0.149 µM | 0.886 µM | COc1ccccc1Oc1ccc2c3c(cccc13)C1=NC(=O)C(C#N)=C12 | – | – | –
8 | 0.375 µM | 16.6 µM | COc1cccc(Oc2ccc3c4c(cccc24)C2=NC(=O)C(C#N)=C23)c1 | 8.3 µM | > 50 µM | 6.4 µM
9 | – | – | CCC(C)c1ccc(Oc2ccc3c4c(cccc24)C2=NC(=O)C(C#N)=C23)cc1 (stereo not drawn) | 0.05 µM | 0.04 µM | 0.02 µM
